Results pooled from the literature.
Each line is one published result; the experiments were not run side by side.
Antigen peptide transporter 1/Antigen peptide transporter 2: Antigen peptide transporter 1/Antigen peptide transporter 2 (Homo sapiens, UniProt Q03518+Q03519)
Cnr1: Cannabinoid receptor 1 (Cnr1, Rattus norvegicus, UniProt P20272)
CP: CP (Tobacco mosaic virus, UniProt P69687)

SMILES | target | test | setting | endpoint | value
C[C@H](NC(=O)[C@H](CCC(=O)O)NC(=O)[C@@H](NC(=O)[C@H](CO)NC(=O)[C@H](CCCCN)NC(=O)[C@H](CCC(N)=O)NC(=O)[C@H](Cc1ccc(O)cc1)NC(=O)[C@H](CCCNC(=N)N)NC(=O)[C@@H](N)CCCNC(=N)N)[C@@H](C)O)C(=O)O | Antigen peptide transporter 1/Antigen peptide transporter 2 | ligand displacement | – | IC50 | 700 nM
CCCCCn1c2ccccc2c2cc(C(=O)NCC3CCN(CC(=O)NC(C)(C)C)CC3)ccc21 | Cnr1 | ligand displacement, radioligand | – | Ki | > 5000 nM
O=C(/C=C/c1cccc(S(=O)(=O)Nc2ccccc2)c1)NO | Protein deacetylase HDAC6 (HDAC6, Homo sapiens, UniProt Q9UBN7) | cell-free assay | – | Kd | 520 nM
CC[C@H](C)[C@H](NC(=O)[C@H](CCCNC(=N)N)NC(=O)[C@H](C)N)C(=O)N[C@@H](CC(=O)O)C(=O)N[C@@H](CCCCN)C(=O)N1CCC[C@H]1C(=O)N[C@H](C(=O)N[C@@H](CC(C)C)C(=O)N[C@@H](C)C(=O)O)[C@@H](C)CC | Antigen peptide transporter 1/Antigen peptide transporter 2 | ligand displacement | – | IC50 | 500 nM
COc1c(-c2ccccc2)oc2c(ccc3occc32)c1=O | Cyclin-dependent kinase 7, with cyclin H (CDK7, Homo sapiens, UniProt P50613) | enzyme activity, inhibitor, ADP detection | – | IC50 | > 100000 nM
C/C(N)=N\C(=N/S(=O)(=O)c1ccc(C(F)(F)F)cc1)N1C[C@H](c2ccccc2)C(c2ccc(Cl)cc2)=N1 | Cnr1 | ligand displacement, radioligand | cell membranes | Ki | 8 nM
CCCCCn1c2ccccc2c2cc(CN3CCCCC3)ccc21 | Cnr1 | ligand displacement, radioligand | cell membranes | Ki | ~100 nM
CC[C@H](C)[C@H](NC(=O)[C@H](CC(C)C)NC(=O)[C@@H](N)CO)C(=O)NCC(=O)N[C@@H](CCCCN)C(=O)N[C@H](C(N)=O)C(C)C | Proteinase-activated receptor 2 (F2RL1, Homo sapiens, UniProt P55085) | calcium signal, agonist | – | EC50 | 5800 nM
NC(=O)c1ncn([C@@H]2O[C@H](CO)[C@@H](O)[C@H]2O)n1 | CP | binding, MST | – | Kd | 120000 nM
CC(C)C[C@H](NC(=O)[C@H](CCC(=O)O)NC(=O)[C@@H](NC(=O)[C@H](CO)NC(=O)[C@H](CCCCN)NC(=O)[C@H](CCC(N)=O)NC(=O)[C@H](Cc1ccc(O)cc1)NC(=O)[C@H](CCCNC(=N)N)NC(=O)[C@H](CCCNC(=N)N)NC(=O)[C@H](C)N)[C@@H](C)O)C(=O)N[C@@H](C)C(=O)O | Antigen peptide transporter 1/Antigen peptide transporter 2 | ligand displacement | – | IC50 | 2600 nM
COc1ccc2cccc(C(CO)CNC(=O)CF)c2c1 (stereo not shown) | Melatonin receptor type 1B (MTNR1B, Homo sapiens, UniProt P49286) | β-arrestin recruitment, agonist | – | EC50 | 2.69 nM
CNCC(=O)N[C@@H](CO)C(=O)N[C@H]1[C@H](O)[C@@H](O)[C@H](n2ccc(N)nc2=O)O[C@@H]1C(N)=O | CP | binding, MST | – | Kd | 9200 nM
C[C@H](N)C(=O)N[C@@H](CCCNC(=N)N)C(=O)N[C@@H](C)C(=O)N[C@@H](C)C(=O)N[C@@H](C)C(=O)N[C@@H](C)C(=O)N[C@@H](C)C(=O)N[C@@H](C)C(=O)N[C@@H](CCCCN)C(=O)O | Antigen peptide transporter 1/Antigen peptide transporter 2 | ligand displacement | – | IC50 | 7000 nM
